Results published in publication PMC9231628 (Proceedings of the National Academy of Sciences of the …, 2022).

Legend:
Oncopeltus Na+/K+-ATPase = test: Na+/K+-ATPase inhibition assay, Oncopeltus neural enzyme; type: biochemical, Oncopeltus fasciatus; details: from Fig. 3
How it was run: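 Neural-tissue enzyme; stocks in 20% DMSO/H₂O (5 mM, or 1 mM for one test compound). Six-point 1/10 dilution series, diluted 1:5 into Tris-buffered ATP, NaCl, KCl, MgCl₂ plus enzyme; 37 °C, 20 min, shaking. Stopped with 10% SDS; Pi by Taussky–Shorr at 700 nm. Background: 10 mM ouabain, no KCl. IC50 from four-parameter logistic mixed model; ratios use monarch enzyme or ouabain IC50s.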

monarch Na+/K+-ATPase = monarch Na+/K+-ATPase (Danaus plexippus, UniProt K0G7C4); details: monarch enzyme; cited from earlier work
monarch butterflies = details: cited from earlier work
Oncopeltus fasciatus = test: Laboratory rearing on A. syriaca seeds: sequestration of seed cardenolides; type: in vivo; details: bugs reared on A. syriaca seeds from Ithaca, NY
How it was run: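 Field-collected Oncopeltus (Ithaca, NY) reared on a pooled A. syriaca seed lot for fewer than five generations. Whole adults and seeds, 50 mg ground freeze-dried each, extracted in methanol with 20 µg digitoxin internal standard. Analysed by C18 HPLC-UV (acetonitrile/water gradient, 218 nm), with cardenolides taken as peaks with a 214–222 nm maximum. Quantified by peak area against digitoxin on a dry-mass basis; HRMS for identification.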

monarch Na+/K+-ATPase, sequence (K0G7C4 1-1009): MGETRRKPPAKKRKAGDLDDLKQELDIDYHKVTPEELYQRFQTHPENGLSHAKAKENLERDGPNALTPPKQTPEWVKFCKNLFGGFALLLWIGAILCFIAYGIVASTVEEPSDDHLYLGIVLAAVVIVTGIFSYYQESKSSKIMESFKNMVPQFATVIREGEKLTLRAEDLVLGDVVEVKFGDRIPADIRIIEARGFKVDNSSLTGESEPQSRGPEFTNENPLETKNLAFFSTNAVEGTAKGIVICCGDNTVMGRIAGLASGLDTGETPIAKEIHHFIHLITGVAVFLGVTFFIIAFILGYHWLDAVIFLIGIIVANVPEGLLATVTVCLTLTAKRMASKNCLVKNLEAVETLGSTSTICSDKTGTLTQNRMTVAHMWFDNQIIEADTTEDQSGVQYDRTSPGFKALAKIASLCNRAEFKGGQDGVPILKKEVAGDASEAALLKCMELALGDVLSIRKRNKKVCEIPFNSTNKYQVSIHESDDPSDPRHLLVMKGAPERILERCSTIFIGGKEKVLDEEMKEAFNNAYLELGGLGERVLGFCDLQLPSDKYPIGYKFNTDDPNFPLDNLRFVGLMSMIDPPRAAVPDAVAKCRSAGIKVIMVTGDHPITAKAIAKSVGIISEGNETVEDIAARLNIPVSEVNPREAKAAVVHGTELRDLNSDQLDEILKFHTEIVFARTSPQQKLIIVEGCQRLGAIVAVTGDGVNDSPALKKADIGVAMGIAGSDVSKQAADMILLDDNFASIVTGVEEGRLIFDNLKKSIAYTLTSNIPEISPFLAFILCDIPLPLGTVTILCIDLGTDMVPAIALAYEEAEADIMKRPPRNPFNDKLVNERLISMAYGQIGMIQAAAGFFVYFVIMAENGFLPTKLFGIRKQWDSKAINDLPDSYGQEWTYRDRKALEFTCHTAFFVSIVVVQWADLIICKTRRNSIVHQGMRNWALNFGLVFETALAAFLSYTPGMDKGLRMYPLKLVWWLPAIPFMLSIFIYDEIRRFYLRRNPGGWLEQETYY

## C[C@@H]1O[C@@H](O[C@H]2C[C@@H](O)[C@]3(CO)[C@H]4[C@H](O)C[C@]5(C)[C@@H](C6=CC(=O)OC6)CC[C@]5(O)[C@@H]4CC[C@]3(O)C2)[C@H](O)[C@H](O)[C@H]1O [Ouabain, ouabain]
Oncopeltus Na+/K+-ATPase
  advantage (tolerance) of Oncopeltus enzyme over monarchs: 2 fold

## C[C@@H]1C[C@@]2(NCCS2)[C@]2(O)O[C@@H]3C[C@@]4(C=O)[C@@H](CC[C@@H]5[C@@H]4CC[C@]4(C)[C@@H](C6=CC(=O)OC6)CC[C@]54O)C[C@H]3O[C@@H]2O1 [Voruscharin, voruscharin]
Monarch Na+/K+-ATPase
  IC50: 2 µM
Monarch butterflies
  effect on monarch growth: negatively impacts monarch growth

## Aspecioside A
Oncopeltus fasciatus
  share of the total cardenolides in bugs: 33%
